Experimental data as given in ChEMBL document CHEMBL4406820, “Novel reverse thia-analogs of fosmidomycin: Synthesis and antiplasmodial activity” (Eur J Med Chem, 2019).

Tests used:
[1] = system: Mycobacterium tuberculosis; assay: Antimycobacterial activity against Mycobacterium tuberculosis H37Rv incubated for 5 days by resazurin dye based assay; assay type: functional; settings: 120 h
[2] = system: Escherichia coli; assay: Antimicrobial activity against Escherichia coli ATCC BAA 2469 incubated for 18 hrs by microbroth dilution assay; assay type: functional; settings: ATCC BAA 2469, 18 h
[3] = system: Klebsiella pneumoniae; assay: Antimicrobial activity against Klebsiella pneumoniae ATCC 700603 incubated for 18 hrs by microbroth dilution assay; assay type: functional; settings: ATCC 700603, 18 h
[4] = system: Plasmodium falciparum; assay: Antimalarial activity against asexual blood stages of Plasmodium falciparum 3D7 infected in human erythrocytes incubated for 3 days by ELISA; assay type: functional, organism-based; settings: 3D7, 72 h
Procedure, shortened: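 Asexual blood-stage P. falciparum cultured in human erythrocytes; growth measured by HRP2 double-site sandwich ELISA. IC50 values are the mean of two independent double determinations.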

[5] = molecular target: T1, 1-deoxy-D-xylulose 5-phosphate reductoisomerase (Mycobacterium tuberculosis, UniProt P9WNS1); assay: Inhibition of recombinant Mycobacterium tuberculosis IspC expressed in Escherichia coli M15 using 1-deoxy-D-xylulose 5-phosphate as substrate by photometric assay
T1 sequence (P9WNS1 whole entry): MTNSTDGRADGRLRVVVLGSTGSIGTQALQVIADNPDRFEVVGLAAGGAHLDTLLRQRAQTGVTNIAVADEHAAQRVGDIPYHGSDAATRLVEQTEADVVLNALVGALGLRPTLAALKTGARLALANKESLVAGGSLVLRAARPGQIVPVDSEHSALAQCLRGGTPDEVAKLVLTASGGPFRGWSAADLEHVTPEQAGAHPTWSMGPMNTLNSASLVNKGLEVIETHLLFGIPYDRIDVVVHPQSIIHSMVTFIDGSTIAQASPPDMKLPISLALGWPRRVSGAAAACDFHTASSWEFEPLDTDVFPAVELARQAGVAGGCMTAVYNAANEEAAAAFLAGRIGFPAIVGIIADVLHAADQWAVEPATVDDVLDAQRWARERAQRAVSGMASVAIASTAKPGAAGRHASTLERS

[6] = system: HeLa; assay: Cytotoxicity against human HeLa cells assessed as reduction in cell viability incubated for 24 hrs by neutral red assay; assay type: cell-based
Procedure, shortened: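 Cytotoxicity on HeLa monolayers quantified spectrophotometrically, given as the mean of two independent double determinations. SI is HeLa IC50 divided by the P. falciparum 3D7 IC50.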

[7] = molecular target: T2, 1-deoxy-D-xylulose 5-phosphate reductoisomerase, apicoplastic (Plasmodium falciparum (isolate 3D7), UniProt Q8IKG4); assay: Inhibition of recombinant Plasmodium falciparum IspC expressed in Escherichia coli using 1-deoxy-D-xylulose 5-phosphate as substrate by photometric assay
T2 sequence (Q8IKG4 whole entry): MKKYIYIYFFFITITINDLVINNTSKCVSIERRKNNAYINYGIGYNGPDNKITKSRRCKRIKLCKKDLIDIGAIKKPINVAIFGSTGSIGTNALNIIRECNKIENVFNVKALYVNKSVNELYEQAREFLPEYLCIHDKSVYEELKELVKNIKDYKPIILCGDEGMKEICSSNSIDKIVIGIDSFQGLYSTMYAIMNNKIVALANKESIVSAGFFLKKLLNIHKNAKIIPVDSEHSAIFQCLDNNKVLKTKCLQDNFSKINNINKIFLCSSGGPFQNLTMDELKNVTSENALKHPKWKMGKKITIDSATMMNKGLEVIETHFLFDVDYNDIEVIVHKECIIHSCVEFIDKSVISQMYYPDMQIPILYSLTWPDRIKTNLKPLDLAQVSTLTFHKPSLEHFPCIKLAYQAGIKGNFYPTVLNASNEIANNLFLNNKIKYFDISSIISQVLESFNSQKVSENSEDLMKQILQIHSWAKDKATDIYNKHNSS
Procedure, shortened: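 P. falciparum IspC expressed in E. coli. Reaction mix: 100 mM Tris-HCl pH 7.6, 5 mM MnCl2, 5 mM DTT, 0.5 mM NADPH, 0.02 U enzyme. Inhibitor tested as a 1:3 series from 200 to 0.003 µM. Started with 0.5 mM DXP; read at 340 nm, room temperature. IC50 calculated from at least eight data points; generally two to three independent determinations.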

[8] = system: Acinetobacter baumannii; assay: Antimicrobial activity against Acinetobacter baumannii ATCC BAA 1605 incubated for 18 hrs by microbroth dilution assay; assay type: functional; settings: ATCC BAA 1605, 18 h
[9] = system: Acinetobacter baumannii; assay: Antimicrobial activity against Acinetobacter baumannii ATCC BAA747 incubated for 18 hrs by microbroth dilution assay; assay type: functional; settings: ATCC BAA747, 18 h
[10] = system: Escherichia coli; assay: Antimicrobial activity against Escherichia coli ATCC 25922 incubated for 18 hrs by microbroth dilution assay; assay type: functional; settings: ATCC 25922, 18 h
[11] = system: Pseudomonas aeruginosa; assay: Antimicrobial activity against Pseudomonas aeruginosa ATCC 27853 incubated for 18 hrs by microbroth dilution assay; assay type: functional; settings: ATCC 27853, 18 h
[12] = system: Klebsiella pneumoniae; assay: Antimicrobial activity against Klebsiella pneumoniae ATCC 13883 incubated for 18 hrs by microbroth dilution assay; assay type: functional; settings: ATCC 13883, 18 h
[13] = molecular target: T3, 1-deoxy-D-xylulose 5-phosphate reductoisomerase (Escherichia coli, UniProt W8T2T2); assay: Inhibition of recombinant Escherichia coli IspC expressed in Escherichia coli M15 using 1-deoxy-D-xylulose 5-phosphate as substrate by photometric assay
T3 sequence (W8T2T2 whole entry): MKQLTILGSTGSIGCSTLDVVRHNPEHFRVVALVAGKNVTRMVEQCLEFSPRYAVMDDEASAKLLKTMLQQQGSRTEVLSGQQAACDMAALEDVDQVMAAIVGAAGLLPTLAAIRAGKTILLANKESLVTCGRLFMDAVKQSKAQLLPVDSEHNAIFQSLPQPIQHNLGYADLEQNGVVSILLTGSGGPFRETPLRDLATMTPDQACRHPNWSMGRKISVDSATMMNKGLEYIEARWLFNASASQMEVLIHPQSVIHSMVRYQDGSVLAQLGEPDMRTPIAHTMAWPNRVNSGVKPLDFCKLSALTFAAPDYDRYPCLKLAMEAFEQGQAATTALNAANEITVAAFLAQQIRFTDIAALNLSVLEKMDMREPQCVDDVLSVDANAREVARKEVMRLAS
Procedure, shortened: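 E. coli IspC, His-tagged, expressed in E. coli M15 pREP4 (IPTG 1 mM, 36 h at 20 °C) and purified by Ni2+-chelate chromatography to about 95% purity. Reaction mix: 100 mM Tris-HCl pH 7.6, 5 mM MnCl2, 5 mM DTT, 0.5 mM NADPH, 0.02 U enzyme. Inhibitor tested as a 1:3 series from 200 to 0.003 µM. Started with 0.5 mM DXP; NADPH consumption read at 340 nm, room temperature. IC50 fitted from at least eight points.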

| Compound | MIC [1] [µM] | MIC [2] [µM] | MIC [3] [µM] | IC50 [4] [µM] | IC50 [5] [µM] | IC50 [6] [µM] | IC50 [7] [µM] | MIC [8] [µM] | MIC [9] [µM] | MIC [10] [µM] | MIC [11] [µM] | MIC [12] [µM] | IC50 [13] [µM] |
| --- | --- | --- | --- | --- | --- | --- | --- | --- | --- | --- | --- | --- | --- |
| COc1cc(OC)cc(C(P(=O)(O)O)S(=O)(=O)CC(=O)NO)c1 (stereo not drawn) | > 100 | > 100 | > 100 | 2.7 | 194 | > 500 | 0.22 | > 100 | > 100 | > 100 | > 100 | > 100 | 4.5 |
| CN(O)C(=O)CS(=O)(=O)C(c1ccccc1)P(=O)(O)O (stereo not drawn) | – | – | – | > 100 | 115 | – | 7.6 | – | – | – | – | – | 36 |
| COc1cc(OC)cc(C(P(=O)(O)O)S(=O)(=O)CC(=O)N(C)O)c1 (stereo not drawn) | – | – | – | > 100 | > 1000 | > 1000 | 3.7 | – | – | – | – | – | 80 |
| CN(O)C(=O)CS(=O)(=O)C(c1cc(F)cc(F)c1)P(=O)(O)O (stereo not drawn) | > 100 | > 100 | > 100 | 19 | 44 | > 1000 | 5.5 | > 100 | > 100 | > 100 | > 100 | > 100 | 4.3 |
| Cc1ccc(C(P(=O)(O)O)S(=O)(=O)CC(=O)N(C)O)cc1 (stereo not drawn) | > 100 | > 100 | > 100 | > 100 | 143 | > 50 | 8.5 | > 100 | > 100 | > 100 | > 100 | > 100 | 36 |
| CN(O)C(=O)CS(=O)(=O)C(c1ccc(Cl)c(Cl)c1)P(=O)(O)O (stereo not drawn) | > 100 | > 100 | > 100 | > 100 | 21 | > 1000 | 1 | > 100 | > 100 | > 100 | > 100 | > 100 | 11 |
| CN(O)C(=O)CS(=O)(=O)C(c1cccc2ccccc12)P(=O)(O)O (stereo not drawn) | > 100 | > 100 | > 100 | > 100 | 621 | > 1000 | 823 | > 100 | > 100 | > 100 | > 100 | > 100 | 15 |
| Cc1ccc(C(P(=O)(O)O)S(=O)(=O)CC(=O)NO)cc1 (stereo not drawn) | – | – | – | > 100 | > 1000 | – | 65 | – | – | – | – | – | 64 |
